Results reported in PMC8861424 (Molecular Therapy Oncolytics, 2022).

Tests used:
[1] = system: A375; experiment: Cancer cell proliferation assay; format: cell-based; settings: Homo sapiens, A-375, 72 h, read-out: IC50, cell proliferation
[2] = system: HT-29; experiment: Cancer cell proliferation assay; format: cell-based; settings: Homo sapiens, HT-29, 72 h, read-out: IC50, cell proliferation
[3] = Body weight and tolerability in xenograft mice; format: in vivo, mouse
[4] = system: A549; experiment: Cancer cell proliferation assay; format: cell-based; settings: Homo sapiens, A549, 72 h, read-out: IC50, cell proliferation
[5] = system: microvessel density (CD31); experiment: Microvessel density by CD31 immunofluorescent staining in xenograft models; format: in vivo, mouse; settings: for microvessel density (MVD), CD31 staining: mouse xenograft models
Procedure, shortened: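 Xenograft tumor paraffin sections (8 μm) rehydrated and treated 30 min in Tris/EDTA, then blocked with PBS/0.3% Triton X. Primary rabbit anti-mouse CD31 (1:100) at 4°C overnight. Secondary Alexa Fluor 488 goat anti-rabbit IgG (1:50) for 2 h. MVD quantified from fluorescence images: five slides, four ×200 fields each.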

[6] = system: BxPC-3; experiment: Cancer cell proliferation assay; format: cell-based; settings: Homo sapiens, BXPC-3, 72 h, read-out: IC50, cell proliferation
[7] = system: MV-4-11; experiment: Cancer cell proliferation assay; format: cell-based; settings: Homo sapiens, MV4-11, 72 h, read-out: IC50, cell proliferation
[8] = system: VEGF165-induced HUVEC cell lines; experiment: VEGF165-induced HUVEC proliferation; format: cell-based; settings: Homo sapiens, 72 h, read-out: IC50, cell proliferation
[9] = system: VEGF165-induced Primary HUVECs; experiment: VEGF165-induced HUVEC proliferation; format: cell-based; settings: Homo sapiens, 72 h, read-out: IC50, cell proliferation
[10] = system: 786-O; experiment: Cancer cell proliferation assay; format: cell-based; settings: Homo sapiens, 786-0, 72 h, read-out: IC50, cell proliferation
[11] = system: HCT-116; experiment: Cancer cell proliferation assay; format: cell-based; settings: Homo sapiens, HCT-116, 72 h, read-out: IC50, cell proliferation
[12] = system: Primary HUVECs; experiment: HUVEC proliferation without VEGF165; format: cell-based; settings: Homo sapiens, 72 h, read-out: IC50, cell proliferation
Procedure, shortened: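 HUVECs grown in F-12 with 10% FBS, 18 U/mL heparin and 30 μg/mL ECGS. Seeded at 10,000 cells/well in triplicate and left to adhere overnight, then starved 24 h in 0.1% FBS. Test compound at 0.8, 3, 11.8, 46.8 and […] in 0.1% FBS, with no VEGF165 added. MTS absorbance read at 490 nm after 72 h. IC50 = concentration halving absorbance versus control.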

[13] = system: A549 xenograft tumors; experiment: Mouse xenograft tumor growth; format: in vivo; settings: dose-dependent (abstract only)
[14] = system: choroidal neovascularization; experiment: Matrigel-induced choroidal neovascularization model; format: in vivo; settings: rat, days 10-20 after Matrigel injection, n = 6
Procedure, shortened: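 Rats anesthetized with ketamine (40 mg/kg IP) and xylazine (6 mg/kg IP), then given a subretinal injection of 1.2 μL Matrigel diluted 3:1 with PBS. Test compound at 10 or 30 mg/kg on days 10–20 after injection; controls untreated. Rats perfused with PBS, DiI and 4% paraformaldehyde. Eyes cut in 100 μm serial sections and viewed by confocal microscopy. CNV area = summed section width × thickness. Mean ± SD; ANOVA/t test.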

[15] = system: HT-29 xenograft tumors; experiment: Mouse xenograft tumor growth; format: in vivo; settings: HT-29-cell-derived xenograft models; oral
Procedure, shortened: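 Two-step HT-29 xenograft in BALB/c nude mice. First, 5 × 10⁶ cells injected subcutaneously and grown to 100–300 mm³. Tumors then excised, minced into 1 mm³ pieces and implanted in the flank of new mice, then grown to 100–300 mm³. […] Oral dosing for 3–4 weeks. Percent tumor growth inhibition calculated. Study repeated once.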

[16] = system: ABCG2; settings: cited from earlier work
[17] = compared with other TKIs; cited from earlier work
[18] = biological target: C-Kit (Homo sapiens, UniProt P10721); experiment: KINOMEscan competition kinase binding assay
C-Kit, sequence (P10721 26-976): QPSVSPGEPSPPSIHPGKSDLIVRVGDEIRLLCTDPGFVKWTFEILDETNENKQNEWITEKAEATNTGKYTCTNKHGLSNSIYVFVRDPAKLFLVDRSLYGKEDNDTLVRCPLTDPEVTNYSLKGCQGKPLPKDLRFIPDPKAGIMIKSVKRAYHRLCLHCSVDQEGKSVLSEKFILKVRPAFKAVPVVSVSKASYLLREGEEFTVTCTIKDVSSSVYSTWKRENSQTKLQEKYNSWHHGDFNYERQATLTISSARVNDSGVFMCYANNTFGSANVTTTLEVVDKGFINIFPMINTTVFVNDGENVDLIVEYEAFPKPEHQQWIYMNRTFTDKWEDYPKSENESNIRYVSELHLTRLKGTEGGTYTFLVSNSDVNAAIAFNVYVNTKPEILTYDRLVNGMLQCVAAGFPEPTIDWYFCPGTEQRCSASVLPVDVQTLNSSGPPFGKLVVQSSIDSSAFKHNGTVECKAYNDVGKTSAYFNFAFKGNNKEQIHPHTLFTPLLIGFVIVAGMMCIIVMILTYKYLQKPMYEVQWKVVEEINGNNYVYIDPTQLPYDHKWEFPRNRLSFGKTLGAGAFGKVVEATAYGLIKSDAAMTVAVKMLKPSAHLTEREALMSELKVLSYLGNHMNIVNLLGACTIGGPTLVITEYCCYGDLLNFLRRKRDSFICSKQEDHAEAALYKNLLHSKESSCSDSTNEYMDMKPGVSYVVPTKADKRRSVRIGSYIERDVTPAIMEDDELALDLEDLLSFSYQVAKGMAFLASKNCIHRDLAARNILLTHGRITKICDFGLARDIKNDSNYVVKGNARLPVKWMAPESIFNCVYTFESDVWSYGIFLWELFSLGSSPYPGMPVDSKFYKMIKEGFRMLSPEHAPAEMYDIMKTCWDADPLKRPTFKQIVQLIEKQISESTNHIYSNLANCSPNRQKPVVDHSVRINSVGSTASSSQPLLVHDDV

[19] = biological target: FLT3 (Homo sapiens, UniProt P36888); experiment: KINOMEscan competition kinase binding assay
FLT3, sequence (P36888 27-993): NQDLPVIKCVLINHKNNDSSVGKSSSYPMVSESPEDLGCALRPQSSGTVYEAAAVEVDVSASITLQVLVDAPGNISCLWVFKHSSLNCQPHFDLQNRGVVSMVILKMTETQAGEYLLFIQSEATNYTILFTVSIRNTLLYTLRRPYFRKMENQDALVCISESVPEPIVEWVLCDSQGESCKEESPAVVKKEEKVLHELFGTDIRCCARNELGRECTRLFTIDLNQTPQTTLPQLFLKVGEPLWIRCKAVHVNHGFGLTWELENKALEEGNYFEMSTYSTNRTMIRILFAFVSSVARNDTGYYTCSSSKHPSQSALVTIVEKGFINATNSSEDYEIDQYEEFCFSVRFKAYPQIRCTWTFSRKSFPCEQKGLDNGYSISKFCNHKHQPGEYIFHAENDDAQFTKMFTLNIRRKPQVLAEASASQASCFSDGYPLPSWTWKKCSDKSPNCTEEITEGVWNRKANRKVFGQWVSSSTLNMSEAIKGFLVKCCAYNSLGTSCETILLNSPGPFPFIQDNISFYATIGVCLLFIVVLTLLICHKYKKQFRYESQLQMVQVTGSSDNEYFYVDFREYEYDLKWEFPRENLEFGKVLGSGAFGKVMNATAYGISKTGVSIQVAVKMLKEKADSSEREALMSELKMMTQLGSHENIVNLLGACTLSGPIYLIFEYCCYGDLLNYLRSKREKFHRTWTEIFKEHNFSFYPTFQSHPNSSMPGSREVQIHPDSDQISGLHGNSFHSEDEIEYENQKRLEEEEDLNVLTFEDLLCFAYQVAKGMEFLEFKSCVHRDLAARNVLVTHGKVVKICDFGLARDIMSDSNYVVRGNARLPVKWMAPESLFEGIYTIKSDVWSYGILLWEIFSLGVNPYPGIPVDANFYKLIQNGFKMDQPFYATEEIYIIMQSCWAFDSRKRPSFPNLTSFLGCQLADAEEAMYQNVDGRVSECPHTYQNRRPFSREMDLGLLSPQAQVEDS

[20] = system: CNV lesions; settings: laser-induced CNV rat model; oral administration; cited from earlier work
[21] = system: KDR, FLT3, and C-Kit; experiment: KINOMEscan IC50 compared with sunitinib; format: binding, human
[22] = system: KDR phosphorylation of HUVECs; experiment: VEGF-induced KDR phosphorylation of HUVECs; format: cell-based, human; settings: Figure S1
[23] = biological target: PDGFRβ (Homo sapiens, UniProt P09619); experiment: KINOMEscan competition kinase binding assay
PDGFRβ, sequence (P09619 33-1106): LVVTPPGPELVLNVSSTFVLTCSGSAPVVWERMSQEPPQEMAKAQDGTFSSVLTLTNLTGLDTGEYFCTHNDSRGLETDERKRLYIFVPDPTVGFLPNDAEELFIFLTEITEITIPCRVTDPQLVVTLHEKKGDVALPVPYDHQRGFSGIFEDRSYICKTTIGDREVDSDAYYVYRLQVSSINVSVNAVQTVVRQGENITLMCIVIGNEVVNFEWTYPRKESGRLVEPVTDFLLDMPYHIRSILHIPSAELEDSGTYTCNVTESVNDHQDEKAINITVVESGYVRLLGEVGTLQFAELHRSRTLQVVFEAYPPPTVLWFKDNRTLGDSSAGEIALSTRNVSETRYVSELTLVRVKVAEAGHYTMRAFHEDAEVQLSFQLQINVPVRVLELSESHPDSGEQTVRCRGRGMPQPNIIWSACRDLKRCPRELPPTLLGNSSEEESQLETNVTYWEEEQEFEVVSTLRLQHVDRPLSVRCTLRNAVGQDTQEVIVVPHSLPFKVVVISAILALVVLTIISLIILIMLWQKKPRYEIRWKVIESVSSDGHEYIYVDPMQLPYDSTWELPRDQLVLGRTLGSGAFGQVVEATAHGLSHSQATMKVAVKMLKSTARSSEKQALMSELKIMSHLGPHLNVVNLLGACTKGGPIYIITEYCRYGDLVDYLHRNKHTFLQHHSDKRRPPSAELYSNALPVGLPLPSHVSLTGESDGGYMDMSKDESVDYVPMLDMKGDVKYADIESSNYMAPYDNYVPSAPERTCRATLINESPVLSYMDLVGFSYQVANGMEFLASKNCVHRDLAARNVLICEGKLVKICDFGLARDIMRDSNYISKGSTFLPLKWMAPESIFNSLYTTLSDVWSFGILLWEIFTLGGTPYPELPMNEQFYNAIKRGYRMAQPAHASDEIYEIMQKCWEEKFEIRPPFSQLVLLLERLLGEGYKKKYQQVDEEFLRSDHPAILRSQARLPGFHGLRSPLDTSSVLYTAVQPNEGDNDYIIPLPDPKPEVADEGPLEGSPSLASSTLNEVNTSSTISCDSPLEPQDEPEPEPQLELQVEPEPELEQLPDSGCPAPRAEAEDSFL

[24] = system: Primary HUVECs; experiment: In vitro HUVEC tube formation assay; format: cell-based, human; settings: at both 50 and 100 nM; VEGF165 30 ng/mL, 3 h
[25] = system: MV-4-11 xenograft tumors; experiment: Mouse xenograft tumor growth; format: in vivo; settings: oral
Procedure, shortened: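 Male athymic BALB/c nude mice, 6 weeks old, injected subcutaneously with 5 × 10⁶ MV-4-11 cells in the flank next to the right forelimb. […] Oral dosing at various doses for 3–4 weeks. Percent tumor growth inhibition calculated. Study repeated twice. Mean ± SD; ANOVA/t test.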

CCN(CC)CCNC(=O)c1c(C)[nH]c(/C=C2\C(=O)Nc3ccc(F)cc32)c1C [Sunitinib, reference compound]
IC50 [1]: 2880 nM | IC50 [2]: 4420 nM | body weight loss ([3]; 40 mg/kg qd): severe body weight loss | IC50 [4]: 4430 nM | microvessel density (MVD), CD31 staining [5]: significantly inhibited | IC50 [6]: 4960 nM | IC50 [7]: 14.8 nM | IC50 [8]: 39.8 nM | IC50 [9]: 12.6 nM | IC50 [10]: 6040 nM | IC50 [11]: 2520 nM

CN[C@@H]1C[C@H]2O[C@@](C)([C@@H]1OC)n1c3ccccc3c3c4c(c5c6ccccc6n2c5c31)C(=O)NC4 [Staurosporine, reference compound]
IC50 [12]: 8.12 nM

Cc1[nH]c(/C=C2\C(=O)Nc3ccc(F)cc32)c(C)c1C(=O)N[C@H]1CCN(C(=O)N(C)C)C1 [Vorolanib]
tumor growth [13]: inhibited tumor growth | CNV area ([14]; 10 mg/kg): 493.58 ± 317.17 × 10^3 μm^2 | CNV area ([14]; 30 mg/kg): 357.70 ± 276.97 × 10^3 μm^2 | IC50 [1]: > 9000 nM | IC50 [2]: > 9000 nM | efficacious dose [15]: 40–160 mg/kg bid | body weight loss / toxicity ([3]; orally administered vorolanib): no obvious body weight loss or other significant toxicity observed | drug efflux function of ABCG2 [16]: inhibition of the drug efflux function of ABCG2 | IC50 [4]: > 9000 nM | microvessel density (MVD) inhibitory activity ([5]; high-dose vorolanib 160 mg/kg twice daily [bid]): comparable with sunitinib | microvessel density (MVD), CD31 staining [5]: suppressed the MVD of the mouse in a dose-dependent manner | IC50 [6]: > 9000 nM | half-life [17]: shorter half-life | tissue accumulation [17]: limited tissue accumulation | IC50 [18]: 0.14 nM | IC50 [19]: 0.63 nM | CNV lesions [20]: could reduce CNV lesions | IC50 [7]: 140 nM | IC50 fold lower than those of sunitinib [21]: 4.7- to 15.4 fold | IC50 [8]: 64.1 nM | IC50 [9]: 92.4 nM | VEGF-induced KDR phosphorylation of HUVECs [22]: inhibited the VEGF-induced KDR phosphorylation of HUVECs | IC50 [10]: > 9000 nM | IC50 [23]: 0.13 nM | IC50 [12]: > 2000 nM | VEGF165-induced tube formation of HUVECs [24]: inhibited the VEGF165-induced tube formation of HUVECs, in vitro, with inhibitory strengths comparable with that of sunitinib | IC50 [11]: > 9000 nM | tumor growth inhibition ([25]; 10 mg/kg bid): began to show significant inhibition | tumor regression ([25]; 80 mg/kg bid): tumors completely disappeared
